Here are results for 34 compounds from ChEMBL document CHEMBL1147439, “Synthesis and SAR evaluation of 1,2,4-triazoles as A(2A) receptor antagonists” (Bioorg Med Chem Lett, 2004).

Data set [1] in a line: pKa value was determined. Format: physicochemical.
In data set [2] the target is T1, Adenosine receptor A1 (Homo sapiens, UniProt P30542).
T1 sequence (P30542 whole entry): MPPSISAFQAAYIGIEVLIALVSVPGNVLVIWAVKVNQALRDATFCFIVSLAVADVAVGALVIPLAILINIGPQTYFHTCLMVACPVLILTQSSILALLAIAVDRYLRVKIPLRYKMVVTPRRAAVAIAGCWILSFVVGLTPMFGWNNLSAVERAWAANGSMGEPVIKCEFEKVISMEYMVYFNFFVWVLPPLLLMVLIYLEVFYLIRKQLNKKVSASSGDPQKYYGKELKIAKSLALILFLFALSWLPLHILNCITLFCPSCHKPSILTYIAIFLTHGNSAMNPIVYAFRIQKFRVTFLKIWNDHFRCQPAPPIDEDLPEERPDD
Briefly: Binding affinity for human adenosine A1 receptor by displacement of [3H]DPCPX. An outline of the steps: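 Membranes from cells expressing recombinant human A1 receptor, pre-mixed with adenosine deaminase and SPA beads. Labelled with [3H]DPCPX (0.6 nM final) against 10 concentrations of competitor or buffer. Buffer: Tris-HCl 50 mM pH 7.4, NaCl 120 mM, KCl 5 mM, CaCl2 2 mM, MgCl2 10 mM. Xanthine amine congener defined non-specific binding. Incubated 60 min at room temperature, centrifuged, scintillation counted. Duplicates, at least two experiments; Ki given as mean.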
Background: In a radioligand displacement assay an active substance lowers the binding of a labelled ligand.

The target in data set [3] is T2, Adenosine receptor A2a (Homo sapiens, UniProt P29274). Briefly: Binding affinity towards human recombinant adenosine A2A receptor by displacement of [3H]SCH-58261 radioligand.
Data set [4] addresses Adenosine receptor A2a (Rattus norvegicus, UniProt P30543). Briefly: Binding affinity for rat adenosine A2A receptor by displacement of [3H]SCH-58261.
Data set [5] can be described thus: Medium permeability in parallel artificial membrane permeation assay; high. The class given is functional.
Data set [6] deals with T2, Adenosine receptor A2a. Briefly: Binding affinity for human adenosine A2A receptor by displacement of [3H]SCH-58,261; inactive.
The nature of data set [7]: Medium permeability in parallel artificial membrane permeation assay; medium. Format: functional.

T2 sequence (P29274 whole entry): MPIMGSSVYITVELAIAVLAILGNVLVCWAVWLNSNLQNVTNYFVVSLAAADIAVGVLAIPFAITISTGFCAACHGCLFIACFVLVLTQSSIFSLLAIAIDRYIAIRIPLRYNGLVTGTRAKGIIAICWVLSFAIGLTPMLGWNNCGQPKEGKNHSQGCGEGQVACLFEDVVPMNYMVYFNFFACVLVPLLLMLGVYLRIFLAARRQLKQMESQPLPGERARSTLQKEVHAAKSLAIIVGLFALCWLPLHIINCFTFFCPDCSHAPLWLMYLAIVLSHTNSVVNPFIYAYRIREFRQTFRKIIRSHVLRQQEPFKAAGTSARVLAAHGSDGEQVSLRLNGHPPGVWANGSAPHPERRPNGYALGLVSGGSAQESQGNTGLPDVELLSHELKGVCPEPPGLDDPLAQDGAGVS
Sequence of Adenosine receptor A2a (Rattus norvegicus, UniProt P30543) (P30543 whole entry): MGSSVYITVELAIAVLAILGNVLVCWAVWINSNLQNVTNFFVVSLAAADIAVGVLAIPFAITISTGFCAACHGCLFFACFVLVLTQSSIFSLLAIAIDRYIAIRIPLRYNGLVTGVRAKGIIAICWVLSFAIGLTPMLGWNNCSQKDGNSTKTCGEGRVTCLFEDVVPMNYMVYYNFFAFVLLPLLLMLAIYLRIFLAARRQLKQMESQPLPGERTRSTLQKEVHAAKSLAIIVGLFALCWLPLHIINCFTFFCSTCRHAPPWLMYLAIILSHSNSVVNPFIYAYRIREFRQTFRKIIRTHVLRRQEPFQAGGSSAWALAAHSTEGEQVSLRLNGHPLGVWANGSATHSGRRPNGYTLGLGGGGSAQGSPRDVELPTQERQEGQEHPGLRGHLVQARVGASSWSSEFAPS

One may read the pKa as the pH at which an ionisable group is half protonated. In data set [1], `COc1ccc(O)c(/C=N/NS(=O)(=O)Cc2ccccc2)c1` registered a pKa of 6.5.
`COc1ccc(O)c(/C=N/NC(=O)Cc2ccccc2)c1` yielded a pKa in data set [1] of 2.9.
For orientation: Ki means a dissociation constant, usually derived from enzyme kinetics or from competition with a known ligand. With `COc1cccc(-c2n[nH]c(CCc3ccc(Cl)c(Cl)c3)n2)c1`, the results for the Ki in data set [2] and in data set [3] were 1800 nM and 1000 nM, respectively.
As to `COc1cccc(-c2n[nH]c(CC3CCCCC3)n2)c1`, the Ki in data set [3] was found to be 700 nM.
For the compound `COc1cccc(-c2n[nH]c(Cc3ccccc3Br)n2)c1`, in data set [3], the inhibition constant (Ki) is 20 nM.
The same measure, in the same setting: to `S/C(Cc1ccccc1)=N\N=C\c1ccc2ccccc2n1` belongs 1200 nM; to `Clc1ccc(Cc2nnc(-c3cnccn3)[nH]2)cc1Cl`, 60 nM.
Compound `COc1ccc(O)c(/C=N/N=C(\S)Cc2ccccc2)c1` showed a pKa in data set [1] of 6.6. Further, the Ki in data set [3] stood at 20 nM.
As to `COc1cccc(-c2n[nH]c(Cc3cccc(Br)c3)n2)c1`, the results for the inhibition constant Ki in data set [4], in data set [2] and in data set [3] were 40 nM, 100 nM and 10 nM, respectively. Besides, in data set [5], the Activity was 1.9 10e-6·s cm-1.
In data set [6], `Cc1ccc(O)c(C2=NN(C(=S)Cc3ccccc3)CC2)c1` returned a Ki greater than 5200 nM.
On to `Cn1nc(-c2ccc(N=[N+]=[N-])cc2)nc1-c1cccc(CN2CC=CC2)c1`, for which the values for the Ki in data set [2] and in data set [3] were 7300 nM and 400 nM, respectively.
Take `COc1ccc(/C=N/N=C(\S)Cc2ccccc2)c(O)c1`: the Ki in data set [3] worked out at 100 nM.
`COc1cccc(-c2n[nH]c(Cc3ccc(Cl)c(Cl)c3)n2)c1`: the values for the Ki in data set [2] and in data set [3] were 1900 nM and 40 nM, respectively.
On to `c1cc(CN2CCCC2)cc(-c2n[nH]c(-c3ccc4c(c3)OCCO4)n2)c1`, for which the Ki in data set [2] is 7600 nM; in data set [3], 1000 nM.
Regarding `Oc1ccc(OC(F)(F)F)cc1/C=N/N=C(\S)Cc1ccccc1`, in data set [3], the Ki is 1400 nM.
On to `COc1cccc(-c2n[nH]c(Cc3cccc(F)c3F)n2)c1`, for which the Ki came out at 40 nM in data set [4], 900 nM in data set [2] and 20 nM in data set [3]. For the same compound, in data set [5], the Activity is 3.8 10e-6·s cm-1.
Regarding `S/C(Cc1ccccc1)=N\N=C\c1ccccn1`, in data set [3], the Ki is 100 nM.
On to `S/C(Cc1ccccc1)=N\N=C\c1cccnc1`, for which the Ki in data set [3] was 5 nM.
In the case of `Clc1ccc(Cc2n[nH]c(-c3ccc4c(c3)OCO4)n2)cc1Cl`, the Ki in data set [3] was 100 nM.
`COc1cccc(-c2nnc(CN3CCCCC3)[nH]2)c1`: the Ki in data set [3] is greater than 5200 nM.
As to `COc1cc(/C=N/N=C(\S)Cc2ccccc2)c(O)c(OC)c1`, in data set [3], the Ki amounted to 4200 nM.
Consider `O=[N+]([O-])c1ccc(O)c(/C=N/N=C(\S)Cc2ccccc2)c1`, for which the Ki in data set [3] amounted to 10 nM.
As to `COc1cccc(-c2nnc(Cc3ccc(F)c(F)c3)[nH]2)c1`, the Ki in data set [3] was determined as 70 nM.
As to `S/C(Cc1ccccc1)=N\N=C\c1cnc2ccccc2c1`, the Ki in data set [3] turned out to be 2000 nM.
Regarding `COc1cccc(-c2n[nH]c(Cc3ccc4ccccc4c3)n2)c1`, the Ki in data set [4] amounted to 400 nM; in data set [2], 2500 nM; in data set [3], 100 nM. Moreover, in data set [7], the Activity was 0.3 10e-6·s cm-1.
For `S/C(Cc1ccccc1)=N\N=C\c1ccccc1`, in data set [3], the Ki is greater than 5200 nM.
The same measure, in the same setting: to `Oc1ccccc1-c1n[nH]c(-c2ccccc2)n1` belongs 700 nM; to `COc1cccc(-c2n[nH]c(Cc3cccc([N+](=O)[O-])c3)n2)c1`, 80 nM.
In the case of `COc1cccc(-c2nc(Cc3ccc(C)c(C)c3)n[nH]2)c1`, the results for the Ki in data set [4], in data set [2] and in data set [3] were 90 nM, 1700 nM and 20 nM, respectively. Further, the Activity in data set [5] was 0.9 10e-6·s cm-1.
`COc1cccc(-c2nnc(Cc3ccc(Cl)c(Cl)c3)[nH]2)c1OC`: the Ki in data set [3] was found to be 90 nM.
Regarding `COc1cccc(O)c1/C=N/N=C(\S)Cc1ccccc1`, the Ki in data set [3] was greater than 5200 nM.
`COc1cccc(/C=N/N=C(\S)Cc2ccccc2)c1O`: the Ki in data set [3] stood at 4700 nM.
For the compound `Clc1ccc(Cc2nnc(C3CCCNC3)[nH]2)cc1Cl` (configuration not stated), the Ki in data set [3] was greater than 5200 nM.
In the case of `COc1cccc(-c2nnc(-c3ccc(Cl)c(Cl)c3)[nH]2)c1`, the values for the Ki in data set [2] and in data set [3] were 6100 nM and 700 nM, respectively.
